Test results reported in ChEMBL document CHEMBL1938254, “Semisynthetic neoboutomellerone derivatives as ubiquitin-proteasome pathway inhibitors” (Bioorg Med Chem, 2012).
Values joined by “and” are separate entries in the source; they are usually repeats but may differ in a detail not shown here. Equal values may be shown once. Active and inactive are the calls of the source. The calls are words filed in the database; no cut-off is given here.

Experiments:
DLD-1 [1] = experiment: Inhibition of chymotrypsin-like activity of 20S proteasome in human DLD1 cells transfected with 4Ub-Luc gene using Succinyl-Leu-Leu-Val-Tyr-AMC as substrate at 20 uM after 6 hrs by spectrofluorometric analysis; assay type: cell-based
Procedure, shortened: (§1)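 Stably transfected DLD-1 4Ub-Luc cells seeded at 10⁴ cells/well, exposed to compound or solvent for 6 h, then incubated a further 30 min in reaction buffer (30 mM Tris–HCl pH 7.5, 1 mM ATP) with an activity-specific fluorogenic substrate; cellular proteasome activity read by fluorescence. Cells grown in MEM with 5% heat-inactivated serum.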

DLD-1 [2] = experiment: Inhibition of peptide-glutamyl-peptide-hydrolyzing activity of 20S proteasome in human DLD1 cells transfected with 4Ub-Luc gene using Z-Leu-Leu-Glu-AMC as substrate at 40 uM after 6 hrs by spectrofluorometric analysis; assay type: cell-based; procedure, shortened: as §1
DLD-1 [3] = experiment: Inhibition of 20S proteasome in human DLD1 cells transfected with 4Ub-Luc gene assessed as bioluminescence induction factor at 5 uM after 8 hrs by luciferase reporter gene assay relative to epoxomicin; assay type: cell-based
Procedure, shortened: (§2)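 Stably transfected DLD-1 cells expressing 4Ub-Luc reporter, cultured in MEM with 5% heat-inactivated serum. Seeded at 10⁴ cells/well and treated with compound or solvent for 8 h. Luciferase activity in lysates read by luminometer. Induction factor = signal of treated over untreated cells, normalised to epoxomicin at 10^-7 M run in parallel (set to 100). IF ≥10 counted active.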

[4] = Inhibition of chymotrypsin-like activity of 20S proteasome in human DLD1 cells transfected with 4Ub-Luc gene using Succinyl-Leu-Leu-Val-Tyr-AMC as substrate after 6 hrs by spectrofluorometric analysis; assay type: cell-based; settings: dld-1
Procedure, shortened: (§3)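 DLD-1 4Ub-Luc cells seeded at 10⁴ cells/well, exposed to compound or solvent for 6 h, then 30 min in reaction buffer (30 mM Tris–HCl pH 7.5, 1 mM ATP). Chymotrypsin-like and PGPH activities read with specific fluorogenic substrates.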

DLD-1 [5] = experiment: Inhibition of 20S proteasome in human DLD1 cells transfected with 4Ub-Luc gene assessed as bioluminescence induction factor at 0.5 uM after 8 hrs by luciferase reporter gene assay relative to epoxomicin; assay type: cell-based; procedure, shortened: as §2
DLD-1 [6] = experiment: Inhibition of 20S proteasome activity in human DLD1 cells transfected with 4Ub-Luc gene assessed as bioluminescence induction factor at 10 uM after 8 hrs by luciferase reporter gene assay relative to epoxomicin; assay type: cell-based; procedure, shortened: as §2
DLD-1 [7] = experiment: Inhibition of 20S proteasome in human DLD1 cells transfected with 4Ub-Luc gene assessed as bioluminescence induction factor at 1 uM after 8 hrs by luciferase reporter gene assay relative to epoxomicin; assay type: cell-based; procedure, shortened: as §2
[8] = Cytotoxicity against human WM266.4 cells after 72 hrs by ATPlite assay; assay type: functional, cell-based; settings: WM 266-4, 72 h
Procedure, shortened: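 WM-266-4 metastatic melanoma cells grown in DMEM with 10% fetal calf serum, 2 mM L-glutamine, fungizone and penicillin–streptomycin at 37 °C, 5% CO2. Seeded at 3 × 10⁴ cells/ml, left 24 h, then exposed to increasing compound concentrations for 72 h. Viability read as ATP level (ATPlite). IC50 from nonlinear sigmoidal fit with variable Hill slope; mean of two independent experiments.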

[9] = Inhibition of peptide-glutamyl-peptide-hydrolyzing activity of 20S proteasome in human DLD1 cells transfected with 4Ub-Luc gene using Z-Leu-Leu-Glu-AMC as substrate after 6 hrs by spectrofluorometric analysis; assay type: cell-based; settings: dld-1; procedure, shortened: as §3

Compound | inhibition (DLD-1 [1]) | inhibition (DLD-1 [2]) | fold change (FC) (DLD-1 [3]) | IC50 [4] [µM] | fold change (FC) (DLD-1 [5]) | fold change (FC) (DLD-1 [6]) | fold change (FC) (DLD-1 [7]) | IC50 [8] [µM] | IC50 [9] [µM]
C[C@]12C(=O)C=CCC1=CC[C@@H]1[C@@H]2CC[C@]2(O)C(=O)O[C@@]3(C)[C@H]4C[C@]5(C)[C@@H](CO[C@@]16O[C@@]32[C@H]5C6=O)C(=O)O4 | Active | Active | 19 |  |  |  |  |  | 
C=C(C(=O)[C@H](OC(=O)CCl)[C@@H](C)[C@H]1[C@@H](OC(C)=O)C[C@@]2(C)[C@@H]3CC[C@H]4[C@H](C)C(=O)C=C[C@@]45C[C@@]35CC[C@]12C)[C@@H](C)COC(C)=O |  |  | 21 | 50 | 23 | 5 | 64 | 0.66 | 100
C=C(C(=O)[C@H](O)[C@@H](C)[C@H]1[C@@H](OC(C)=O)C[C@@]2(C)[C@@H]3CC[C@H]4[C@H](C)C(=O)C=C[C@@]45C[C@@]35CC[C@]12C)[C@@H](C)CO |  |  | 28 | 42 | 1.4 | 2.9 | 45 | 1.6 | 51
C=C(C(=O)[C@H](OC(C)=O)[C@@H](C)[C@H]1[C@@H](OC(C)=O)C[C@@]2(C)[C@@H]3CC[C@H]4[C@H](C)C(=O)C=C[C@@]45C[C@@]35CC[C@]12C)[C@@H](C)COC(=O)N1CCN(C)CC1 |  |  | 4.2 | 13 | 8 | 1 | 68 | 0.5 | 16
C=C(C(=O)[C@H](OC(C)=O)[C@@H](C)[C@H]1[C@@H](OC(C)=O)C[C@@]2(C)[C@@H]3CC[C@H]4[C@H](C)C(=O)C=C[C@@]45C[C@@]35CC[C@]12C)[C@@H](C)COC(=O)Nc1ccccc1 |  |  | 60 | > 1000 | 6.4 |  | 42 | 0.19 | > 1000
C=C(C(=O)[C@H](OC(C)=O)[C@@H](C)[C@H]1[C@@H](OC(C)=O)C[C@@]2(C)[C@@H]3CC[C@H]4[C@H](C)C(=O)C=C[C@@]45C[C@@]35CC[C@]12C)[C@@H](C)COC(=O)CCC(=O)O |  |  | 20 and 15 | 25 | 1.4 and 2 | 4.4 and 3.7 | 45 and 61 |  | 37
C=C(C(=O)[C@H](OC(=O)CNC(=O)OC(C)(C)C)[C@@H](C)[C@H]1[C@@H](OC(C)=O)C[C@@]2(C)[C@@H]3CC[C@H]4[C@H](C)C(=O)C=C[C@@]45C[C@@]35CC[C@]12C)[C@@H](C)COC(=O)CNC(=O)OC(C)(C)C |  |  | 33 | 21 | 4.3 | 17 | 47 |  | 38
C=C(C(=O)[C@H](OC(C)=O)[C@@H](C)[C@H]1[C@@H](OC(C)=O)C[C@@]2(C)[C@@H]3CC[C@H]4[C@H](C)C(=O)C=C[C@@]45C[C@@]35CC[C@]12C)[C@@H](C)COC(=O)CN(C)C |  |  | 11 | 31 | 66 | 2.7 | 50 | 0.61 | 52
C=C(C(=O)[C@H](O)[C@@H](C)[C@H]1[C@@H](OC(C)=O)C[C@@]2(C)[C@@H]3CC[C@H]4[C@H](C)C(=O)C=C[C@@]45C[C@@]35CC[C@]12C)[C@@H](C)COC(C)=O |  |  | 29 | 31 | 1.7 | 6 | 26 | 0.99 | 45
C=CCOC[C@H](C)C(=C)C(=O)[C@H](O)[C@@H](C)[C@H]1[C@@H](OC(C)=O)C[C@@]2(C)[C@@H]3CC[C@H]4[C@H](C)C(=O)C=C[C@@]45C[C@@]35CC[C@]12C |  |  | 13 |  | 3.7 | 1.5 | 49 | 0.78 | 
